Measured values published in ChEMBL document CHEMBL4689842, “EUbOPEN Chemogenomics Library wave 1” (2021).

Tested on: Fibroblast
Assay: Multiplex assay against human fibroblast
Type: toxicity, cell-based
Summary of the method: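 Cells were classed with CellPathfinder machine-learning gating, first as Hoechst high-intensity objects or normal cells, then (normal cells) as healthy, pyknosed or fragmented nuclei, and finally (pyknosed cells) as mitotic or apoptotic. Staining of live cells at seeding used Hoechst33342, BioTracker Green Microtubule Cytoskeleton Dye, MitoTracker Red and Annexin V Alexa Fluor 680, with imaging on a CQ1 microscope at 37°C and 5% CO2 after compound addition. Tubulin, mitochondrial-mass and membrane-permeability phenotypes are per cents of healthy-nucleus cells.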

[1] = 12 h, 1 µM, compound concentration 1 uM, replicate 1
[2] = 12 h, 1 µM, compound concentration 1 uM, replicate 2
[3] = 12 h, 10 µM, compound concentration 10 uM, replicate 1
[4] = 12 h, 10 µM, compound concentration 10 uM, replicate 2
[5] = 24 h, 1 µM, compound concentration 1 uM, replicate 1
[6] = 24 h, 1 µM, compound concentration 1 uM, replicate 2
[7] = 24 h, 10 µM, compound concentration 10 uM, replicate 1
[8] = 24 h, 10 µM, compound concentration 10 uM, replicate 2

SMILES: Cn1nc(C(F)(F)F)cc1-c1cnc(N2CCc3cc(S(=O)(=O)Nc4c(F)cc(Cl)cc4F)cc(N4CCCC4=O)c32)nc1 [TP-020]
- Population Apoptotic (%) [1]: 69%
- Population Fragmented Nuclei (%) [1]: 20%
- Population Healthy Nuclei (%) [1]: 59%
- Population Hoechst High Intensity Objects (%) [1]: 13%
- Population Membrane Permeable-Phenotype (%) [1]: 35%
- Population Mitochondria Different-Phenotype (%) [1]: 4%
- Population Mitotic Cells (%) [1]: 30%
- Population Normal (%) [1]: 86%
- Population Pyknosed Nuclei (%) [1]: 20%
- Population Tubulin-Different-Phenotype (%) [1]: 58%
- Total Cell Count [1]: 241
- Population Apoptotic (%) [2]: 42%
- Population Fragmented Nuclei (%) [2]: 56%
- Population Healthy Nuclei (%) [2]: 26%
- Population Hoechst High Intensity Objects (%) [2]: 34%
- Population Membrane Permeable-Phenotype (%) [2]: 45%
- Population Mitochondria Different-Phenotype (%) [2]: 18%
- Population Mitotic Cells (%) [2]: 57%
- Population Normal (%) [2]: 65%
- Population Pyknosed Nuclei (%) [2]: 17%
- Population Tubulin-Different-Phenotype (%) [2]: 72%
- Total Cell Count [2]: 63
- Population Apoptotic (%) [3]: 65%
- Population Fragmented Nuclei (%) [3]: 30%
- Population Healthy Nuclei (%) [3]: 57%
- Population Hoechst High Intensity Objects (%) [3]: 7%
- Population Membrane Permeable-Phenotype (%) [3]: 13%
- Population Mitochondria Different-Phenotype (%) [3]: 1%
- Population Mitotic Cells (%) [3]: 35%
- Population Normal (%) [3]: 92%
- Population Pyknosed Nuclei (%) [3]: 11%
- Population Tubulin-Different-Phenotype (%) [3]: 3%
- Total Cell Count [3]: 192
- Population Apoptotic (%) [4]: 33%
- Population Fragmented Nuclei (%) [4]: 62%
- Population Healthy Nuclei (%) [4]: 28%
- Population Hoechst High Intensity Objects (%) [4]: 41%
- Population Membrane Permeable-Phenotype (%) [4]: 10%
- Population Mitochondria Different-Phenotype (%) [4]: 0%
- Population Mitotic Cells (%) [4]: 66%
- Population Normal (%) [4]: 58%
- Population Pyknosed Nuclei (%) [4]: 8%
- Population Tubulin-Different-Phenotype (%) [4]: 10%
- Total Cell Count [4]: 60
- Population Apoptotic (%) [5]: 51%
- Population Fragmented Nuclei (%) [5]: 19%
- Population Healthy Nuclei (%) [5]: 57%
- Population Hoechst High Intensity Objects (%) [5]: 9%
- Population Membrane Permeable-Phenotype (%) [5]: 25%
- Population Mitochondria Different-Phenotype (%) [5]: 4%
- Population Mitotic Cells (%) [5]: 48%
- Population Normal (%) [5]: 90%
- Population Pyknosed Nuclei (%) [5]: 23%
- Population Tubulin-Different-Phenotype (%) [5]: 55%
- Total Cell Count [5]: 246
- Population Apoptotic (%) [6]: 57%
- Population Fragmented Nuclei (%) [6]: 57%
- Population Healthy Nuclei (%) [6]: 26%
- Population Hoechst High Intensity Objects (%) [6]: 36%
- Population Membrane Permeable-Phenotype (%) [6]: 18%
- Population Mitochondria Different-Phenotype (%) [6]: 27%
- Population Mitotic Cells (%) [6]: 42%
- Population Normal (%) [6]: 63%
- Population Pyknosed Nuclei (%) [6]: 16%
- Population Tubulin-Different-Phenotype (%) [6]: 27%
- Total Cell Count [6]: 66
- Population Apoptotic (%) [7]: 42%
- Population Fragmented Nuclei (%) [7]: 22%
- Population Healthy Nuclei (%) [7]: 66%
- Population Hoechst High Intensity Objects (%) [7]: 10%
- Population Membrane Permeable-Phenotype (%) [7]: 7%
- Population Mitochondria Different-Phenotype (%) [7]: 1%
- Population Mitotic Cells (%) [7]: 57%
- Population Normal (%) [7]: 89%
- Population Tubulin-Different-Phenotype (%) [7]: 2%
- Total Cell Count [7]: 188
- Population Apoptotic (%) [8]: 50%
- Population Fragmented Nuclei (%) [8]: 52%
- Population Healthy Nuclei (%) [8]: 35%
- Population Hoechst High Intensity Objects (%) [8]: 38%
- Population Membrane Permeable-Phenotype (%) [8]: 8%
- Population Mitochondria Different-Phenotype (%) [8]: 0%
- Population Mitotic Cells (%) [8]: 50%
- Population Normal (%) [8]: 61%
- Population Pyknosed Nuclei (%) [8]: 11%
- Population Tubulin-Different-Phenotype (%) [8]: 25%
- Total Cell Count [8]: 55
